Three compounds from ChEMBL document CHEMBL1126902, “Synthesis, chemical reactivity, and antitumor evaluation of congeners of carmethizole hydrochloride, an experimental "acylated vinylogous carbinolamine" tumor inhibitor” (J Med Chem, 1993) can be followed below.

Assay [1] is described as follows: Concentration required to inhibit tumor growth in […], human breast adenocarcinoma cell line. It counts as functional. Put shortly: (§1)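 Cells grown in RPMI 1640 with 5% fetal calf serum, 5% NuSerum IV and 20 mM HEPES, seeded and allowed to adhere overnight. Compound dissolved in RPMI-1640 plus HEPES and tested over a 5 log range (10 concentrations) for 72 h. Read-out by sulforhodamine B assay. Median-effect dose derived by nonlinear regression of the concentration-effect curve.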

For assay [2], the system named is L1210 (Mus musculus). Kind of assay: Concentration required to inhibit tumor growth in L1210, murine lymphocytic leukemia cell line.
Assay [3] is described as follows: Concentration required to inhibit tumor growth in PSN-1, human pancreatic carcinoma cell line. It counts as functional. A digest of the protocol: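 PSN-1 pancreatic carcinoma cells exposed to compound dissolved in RPMI-1640 plus HEPES at its maximum soluble concentration for 72 h. Read-out by sulforhodamine B colorimetric assay.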
In assay [4] the test system is HT-29. Kind of assay: Concentration required to inhibit tumor growth in HT29, human colon adenocarcinoma cell line. It counts as functional, cell-based. Particulars: Homo sapiens, HT-29. Put shortly: as §1
The subject of assay [5] is A549. Briefly: Concentration required to inhibit tumor growth in A549, human lung carcinoma (NSCLC) cell line. It counts as functional, cell-based. Put shortly: as §1

With `CNC(=O)OCc1nc2n(c1COC(=O)NC)CCCS2`, the IC50 in assay [1] is more than 1000 µM; in assay [2] it was more than 100 µM; in assay [3], more than 650 µM; in assay [4] it was more than 1000 µM; in assay [5], more than 1000 µM.
Take `CNC(=O)OCc1nc2n(c1COC(=O)NC)CCS2`: the IC50 came to 147 µM in assay [1]; 11 µM in assay [2]; 118 µM in assay [3]; 108 µM in assay [4]; 190 µM in assay [5].
The like results for `CNC(=O)OCc1nc(Sc2ccccc2)n(C)c1COC(=O)NC` were, in that order, more than 100 µM, more than 100 µM, more than 100 µM, more than 100 µM and more than 100 µM.
